In ChEMBL document CHEMBL3616442, “Unconventional Knoevenagel-type indoles: Synthesis and cell-based studies for the identification of pro-apoptotic agents” (Eur J Med Chem, 2015):

What was measured:
[1] = tested on: MT4; assay: Antiproliferative activity against human MT4 cells after 96 hrs by MTT assay; assay type: functional, cell-based; conditions: MT4, 96 h
Summary of the method: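 Exponentially growing MT-4 cells (CD4+ human T-cells carrying integrated HTLV-1 genome), seeded at 1×10^5 cells/mL in RPMI-1640 with 10% FCS and antibiotics. Serial dilutions of compound (DMSO stock 100 mM, diluted in medium), 37 °C, 5% CO₂, 96 h. Viability read by MTT. 50% inhibition versus untreated controls by linear regression. Mean ± SD of three independent determinations.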

[2] = tested on: CCRF-CEM; assay: Growth inhibition of human CCRF-CEM cells after 48 hrs by sulforhodamine B assay; assay type: functional
Summary of the method: (§1)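 NCI 60-cell-line screen. Compounds tested at five 10-fold dilutions from 10^-4 to 10^-8 M. Cells exposed for the last 48 h of a 72 h incubation, growth estimated by sulforhodamine B protein assay. GI50 is the concentration giving 50% growth inhibition. Values beyond the tested range are expressed as greater or lesser than the extreme concentration.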

[3] = tested on: HL-60(TB); assay: Growth inhibition of human HL-60(TB) cells after 48 hrs by sulforhodamine B assay; assay type: functional; conditions: HL-60, 48 h
Summary of the method: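 NCI 60-cell-line screen, HL-60(TB) included. Compound given at five 10-fold dilutions from 10^-4 to 10^-8 M. Cells exposed for the last 48 h of a 72 h incubation. Growth or viability estimated by sulforhodamine B protein assay. GI50 is the concentration giving 50% growth inhibition. Values outside the tested range are reported as greater or less than the highest or lowest concentration.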

[4] = tested on: K562; assay: Growth inhibition of human K562 cells after 48 hrs by sulforhodamine B assay; assay type: functional; conditions: K562, 48 h; summary of the method: as §1
[5] = Growth inhibition of human RPMI8226 cells after 48 hrs by sulforhodamine B assay; assay type: functional; conditions: RPMI-8226, 48 h
[6] = tested on: SR; assay: Growth inhibition of human SR cells after 48 hrs by sulforhodamine B assay; assay type: functional
[7] = Growth inhibition of human HOP92 cells after 48 hrs by sulforhodamine B assay; assay type: functional; conditions: HOP-92, 48 h; summary of the method: as §1
[8] = tested on: NCI-H23; assay: Growth inhibition of human NCI-H23 cells after 48 hrs by sulforhodamine B assay; assay type: functional; conditions: NCI-H23, 48 h; summary of the method: as §1
[9] = tested on: NCI-H322M; assay: Growth inhibition of human NCI-H322M cells after 48 hrs by sulforhodamine B assay; assay type: functional; summary of the method: as §1
[10] = tested on: NCI-H460; assay: Growth inhibition of human NCI-H460 cells after 48 hrs by sulforhodamine B assay; assay type: functional; conditions: NCI-H460, 48 h; summary of the method: as §1
[11] = tested on: NCI-H522; assay: Growth inhibition of human NCI-H522 cells after 48 hrs by sulforhodamine B assay; assay type: functional; conditions: NCI-H522, 48 h; summary of the method: as §1
[12] = Growth inhibition of human COLO205 cells after 48 hrs by sulforhodamine B assay; assay type: functional; conditions: COLO 205, 48 h; summary of the method: as §1
[13] = tested on: HCT-116; assay: Growth inhibition of human HCT116 cells after 48 hrs by sulforhodamine B assay; assay type: functional; conditions: HCT-116, 48 h; summary of the method: as §1
[14] = tested on: HT-29; assay: Growth inhibition of human HT-29 cells after 48 hrs by sulforhodamine B assay; assay type: functional; conditions: HT-29, 48 h; summary of the method: as §1
[15] = tested on: KM12; assay: Growth inhibition of human KM12 cells after 48 hrs by sulforhodamine B assay; assay type: functional; conditions: KM12, 48 h; summary of the method: as §1
[16] = tested on: SW-620; assay: Growth inhibition of human SW620 cells after 48 hrs by sulforhodamine B assay; assay type: functional; conditions: SW-620, 48 h
[17] = tested on: SF-268; assay: Growth inhibition of human SF268 cells after 48 hrs by sulforhodamine B assay; assay type: functional; conditions: SF-268, 48 h
[18] = Growth inhibition of human SF295 cells after 48 hrs by sulforhodamine B assay; assay type: functional; conditions: SF-295, 48 h
[19] = Growth inhibition of human SF539 cells after 48 hrs by sulforhodamine B assay; assay type: functional; conditions: SF-539, 48 h
[20] = tested on: SNB-19; assay: Growth inhibition of human SNB19 cells after 48 hrs by sulforhodamine B assay; assay type: functional; conditions: SNB-19, 48 h
[21] = tested on: SNB-75; assay: Growth inhibition of human SNB75 cells after 48 hrs by sulforhodamine B assay; assay type: functional; conditions: SNB-75, 48 h
[22] = tested on: U-251; assay: Growth inhibition of human U251 cells after 48 hrs by sulforhodamine B assay; assay type: functional; conditions: U-251, 48 h
[23] = tested on: Malme-3M; assay: Growth inhibition of human MALME-3M cells after 48 hrs by sulforhodamine B assay; assay type: functional; summary of the method: as §1
[24] = tested on: M14; assay: Growth inhibition of human M14 cells after 48 hrs by sulforhodamine B assay; assay type: functional; conditions: M14, 48 h; summary of the method: as §1
[25] = tested on: SK-MEL-2; assay: Growth inhibition of human SK-MEL-2 cells after 48 hrs by sulforhodamine B assay; assay type: functional; conditions: SK-MEL-2, 48 h
[26] = tested on: SK-MEL-5; assay: Growth inhibition of human SK-MEL-5 cells after 48 hrs by sulforhodamine B assay; assay type: functional; conditions: SK-MEL-5, 48 h
[27] = tested on: UACC-257; assay: Growth inhibition of human UACC257 cells after 48 hrs by sulforhodamine B assay; assay type: functional; conditions: UACC-257, 48 h
[28] = tested on: UACC-62; assay: Growth inhibition of human UACC62 cells after 48 hrs by sulforhodamine B assay; assay type: functional; conditions: UACC-62, 48 h
[29] = tested on: IGROV-1; assay: Growth inhibition of human IGROV1 cells after 48 hrs by sulforhodamine B assay; assay type: functional; conditions: IGROV-1, 48 h; summary of the method: as §1
[30] = tested on: OVCAR-4; assay: Growth inhibition of human OVCAR4 cells after 48 hrs by sulforhodamine B assay; assay type: functional; conditions: OVCAR-4, 48 h; summary of the method: as §1
[31] = tested on: OVCAR-5; assay: Growth inhibition of human OVCAR5 cells after 48 hrs by sulforhodamine B assay; assay type: functional; conditions: OVCAR-5, 48 h
[32] = tested on: OVCAR-8; assay: Growth inhibition of human OVCAR8 cells after 48 hrs by sulforhodamine B assay; assay type: functional; conditions: OVCAR-8, 48 h
[33] = Growth inhibition of human NCI-ADR-RES cells after 48 hrs by sulforhodamine B assay; assay type: functional; summary of the method: as §1
[34] = tested on: SK-OV-3; assay: Growth inhibition of human SKOV3 cells after 48 hrs by sulforhodamine B assay; assay type: functional; conditions: SK-OV-3, 48 h
[35] = tested on: 786-0; assay: Growth inhibition of human 786-0 cells after 48 hrs by sulforhodamine B assay; assay type: functional; conditions: 786-0, 48 h; summary of the method: as §1
[36] = tested on: A498; assay: Growth inhibition of human A498 cells after 48 hrs by sulforhodamine B assay; assay type: functional; conditions: A498, 48 h; summary of the method: as §1
[37] = tested on: ACHN; assay: Growth inhibition of human ACHN cells after 48 hrs by sulforhodamine B assay; assay type: functional; summary of the method: as §1
[38] = tested on: CAKI-1; assay: Growth inhibition of human CAKI-1 cells after 48 hrs by sulforhodamine B assay; assay type: functional; conditions: CAKI-1, 48 h; summary of the method: as §1
[39] = tested on: UO-31; assay: Growth inhibition of human UO31 cells after 48 hrs by sulforhodamine B assay; assay type: functional; conditions: UO-31, 48 h
[40] = tested on: PC-3; assay: Growth inhibition of human PC3 cells after 48 hrs by sulforhodamine B assay; assay type: functional; conditions: PC-3, 48 h
[41] = tested on: DU-145; assay: Growth inhibition of human DU145 cells after 48 hrs by sulforhodamine B assay; assay type: functional; conditions: DU-145, 48 h; summary of the method: as §1
[42] = Growth inhibition of human BT549 cells after 48 hrs by sulforhodamine B assay; assay type: functional; conditions: BT-549, 48 h; summary of the method: as §1
[43] = tested on: T47D; assay: Growth inhibition of human T47D cells after 48 hrs by sulforhodamine B assay; assay type: functional

CCOC(=O)C(=Cc1c(-c2ccccc2)[nH]c2ccccc12)C(=O)OCC
EC50 [1]: 2.3 µM
GI50 [2]: 2.6 µM
GI50 [3]: 4.4 µM
GI50 [4]: 3.6 µM
GI50 [5]: 0.219 µM
GI50 [6]: 2.1 µM
GI50 [7]: 8.8 µM
GI50 [8]: 2.9 µM
GI50 [9]: 12.7 µM
GI50 [10]: 3.8 µM
GI50 [11]: 3.4 µM
GI50 [12]: 4.9 µM
GI50 [13]: 4.3 µM
GI50 [14]: 4.6 µM
GI50 [15]: 3.5 µM
GI50 [16]: 5.6 µM
GI50 [17]: 6.8 µM
GI50 [18]: 7.6 µM
GI50 [19]: 14.5 µM
GI50 [20]: 23.9 µM
GI50 [21]: 7 µM
GI50 [22]: 4.9 µM
GI50 [23]: 8.9 µM
GI50 [24]: 4.2 µM
GI50 [25]: 4.7 µM
GI50 [26]: 3.8 µM
GI50 [27]: 7.5 µM
GI50 [28]: 4.6 µM
GI50 [29]: 5.7 µM
GI50 [30]: 10.5 µM
GI50 [31]: 18.5 µM
GI50 [32]: 4.1 µM
GI50 [33]: 2.9 µM
GI50 [34]: 13.6 µM
GI50 [35]: 12.9 µM
GI50 [36]: 16.9 µM
GI50 [37]: 4.4 µM
GI50 [38]: 10.3 µM
GI50 [39]: 4 µM
GI50 [40]: 3.3 µM
GI50 [41]: 9.7 µM
GI50 [42]: 5.3 µM
GI50 [43]: 2.7 µM

COc1ccc2[nH]c(-c3ccccc3)c(C=C(C#N)C#N)c2c1
EC50 [1]: 1 µM
GI50 [2]: 3.4 µM
GI50 [3]: 2.5 µM
GI50 [4]: 2.1 µM
GI50 [5]: 2.6 µM
GI50 [6]: 0.865 µM
GI50 [7]: 2.4 µM
GI50 [8]: 4.1 µM
GI50 [9]: 7.4 µM
GI50 [10]: 3.6 µM
GI50 [11]: 4.6 µM
GI50 [12]: 2.1 µM
GI50 [13]: 4.4 µM
GI50 [14]: 3.1 µM
GI50 [15]: 3.5 µM
GI50 [16]: 3.6 µM
GI50 [17]: 8.3 µM
GI50 [18]: 4.2 µM
GI50 [19]: 2.9 µM
GI50 [20]: 6 µM
GI50 [21]: 2.8 µM
GI50 [22]: 3.5 µM
GI50 [23]: 4.4 µM
GI50 [24]: 2.3 µM
GI50 [25]: 5.9 µM
GI50 [26]: 2.9 µM
GI50 [27]: 30 µM
GI50 [28]: 2.5 µM
GI50 [29]: 8.4 µM
GI50 [30]: 5.4 µM
GI50 [31]: 44.2 µM
GI50 [32]: 7.7 µM
GI50 [33]: 2.8 µM
GI50 [34]: 4.8 µM
GI50 [35]: 6.6 µM
GI50 [36]: 2 µM
GI50 [37]: 7.4 µM
GI50 [38]: 4.1 µM
GI50 [39]: 6.4 µM
GI50 [40]: 5.4 µM
GI50 [41]: 6.5 µM
GI50 [42]: 2.2 µM
GI50 [43]: 2.3 µM

COc1ccc(-c2[nH]c3ccc(OC)cc3c2/C=C(\C#N)S(=O)(=O)c2ccccc2)cc1
EC50 [1]: 0.2 µM
GI50 [2]: 1.3 µM
GI50 [3]: 0.899 µM
GI50 [4]: 0.508 µM
GI50 [5]: 1.3 µM
GI50 [6]: 0.305 µM
GI50 [7]: 0.698 µM
GI50 [8]: 0.946 µM
GI50 [9]: 4.3 µM
GI50 [10]: 0.687 µM
GI50 [11]: 1.7 µM
GI50 [12]: 0.396 µM
GI50 [13]: 0.539 µM
GI50 [14]: 0.435 µM
GI50 [15]: 0.654 µM
GI50 [16]: 0.54 µM
GI50 [17]: 1.6 µM
GI50 [18]: 0.76 µM
GI50 [19]: 0.51 µM
GI50 [20]: 3.2 µM
GI50 [21]: 0.612 µM
GI50 [22]: 0.563 µM
GI50 [23]: 3.2 µM
GI50 [24]: 0.5 µM
GI50 [25]: 9 µM
GI50 [26]: 0.319 µM
GI50 [27]: 46.1 µM
GI50 [28]: 0.66 µM
GI50 [29]: 10.6 µM
GI50 [30]: 2.1 µM
GI50 [31]: 4.6 µM
GI50 [32]: 3.1 µM
GI50 [33]: 0.494 µM
GI50 [34]: 0.901 µM
GI50 [35]: 2.1 µM
GI50 [37]: 1.8 µM
GI50 [38]: 4.2 µM
GI50 [39]: 3.1 µM
GI50 [40]: 0.534 µM
GI50 [41]: 0.875 µM
GI50 [42]: 4.8 µM
GI50 [43]: 0.905 µM
